In ChEMBL document CHEMBL1144402, “Effect of a 6-cyano substituent in 14-oxygenated N-methylmorphinans on opioid receptor binding and antinociceptive potency” (J Med Chem, 2005):

Key:
[1] = tested on: Mus musculus; test: In vivo analgesic effect (sc) assessed as antinociceptive potency by p-phenylquinone writhing test in mice; format: functional
In short: (§1)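 Male ICR mice of 20–30 g, each animal tested only once. Drug given subcutaneously at a minimum of three doses, 6–10 mice per dose. Hot-plate, tail-flick and p-phenylquinone writhing tests were run as modified procedures. Potency is given as the 50% effective dose with 95% confidence limits.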

[2] = tested on: Mus musculus; test: In vivo analgesic effect (sc) assessed as antinociceptive potency by tail flick test in mice; format: functional; in short: as §1
[3] = tested on: Mus musculus; test: In vivo analgesic effect (sc) assessed as antinociceptive potency by hot plate test in mice; format: functional; in short: as §1
[4] = target: Kappa-type opioid receptor (Rattus norvegicus, UniProt P34975); test: Displacement of[3H]U69,593 from kappa opioid receptor of rat brain membranes
Kappa-type opioid receptor, sequence (P34975 whole entry): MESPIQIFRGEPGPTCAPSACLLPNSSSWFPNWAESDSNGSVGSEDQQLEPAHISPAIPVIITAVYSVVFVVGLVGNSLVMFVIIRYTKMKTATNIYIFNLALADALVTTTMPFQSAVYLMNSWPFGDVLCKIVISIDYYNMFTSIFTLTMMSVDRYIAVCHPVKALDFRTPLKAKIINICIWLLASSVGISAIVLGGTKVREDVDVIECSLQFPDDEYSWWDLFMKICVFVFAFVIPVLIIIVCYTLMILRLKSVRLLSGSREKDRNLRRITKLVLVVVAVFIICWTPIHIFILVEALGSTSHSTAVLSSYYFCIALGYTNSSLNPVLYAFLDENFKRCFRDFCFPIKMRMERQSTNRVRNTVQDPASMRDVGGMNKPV
In short: (§2)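 Competitive binding on rat brain membrane preparations with the tritiated radioligand named for each receptor (μ, [3H]DAMGO; δ, [3H][Ile5,6]deltorphin II; κ, [3H]U69,593). Affinity is reported as inhibition constant (Ki).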

[5] = target: Mu-type opioid receptor (Rattus norvegicus, UniProt P33535); test: Displacement of [3H][DAMGO] from mu opioid receptor of rat brain membranes; format: cell membranes, Membrane; in short: as §2
Mu-type opioid receptor, sequence (P33535 whole entry): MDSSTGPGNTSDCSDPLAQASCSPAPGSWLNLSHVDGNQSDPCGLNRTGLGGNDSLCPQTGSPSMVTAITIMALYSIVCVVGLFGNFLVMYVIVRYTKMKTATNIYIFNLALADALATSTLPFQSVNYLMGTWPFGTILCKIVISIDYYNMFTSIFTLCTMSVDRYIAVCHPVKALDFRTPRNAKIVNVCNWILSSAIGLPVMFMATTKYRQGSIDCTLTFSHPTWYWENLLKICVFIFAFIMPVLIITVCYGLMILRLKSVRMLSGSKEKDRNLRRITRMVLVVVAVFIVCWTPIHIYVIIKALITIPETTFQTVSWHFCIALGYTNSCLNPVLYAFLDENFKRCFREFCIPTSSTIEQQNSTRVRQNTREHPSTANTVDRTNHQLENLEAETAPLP

[6] = target: Delta-type opioid receptor (Rattus norvegicus, UniProt P33533); test: Displacement of [3H]Ile5,6]-deltorphin II from delta opioid receptor of rat brain membranes; format: cell membranes, Membrane; in short: as §2
Delta-type opioid receptor, sequence (P33533 whole entry): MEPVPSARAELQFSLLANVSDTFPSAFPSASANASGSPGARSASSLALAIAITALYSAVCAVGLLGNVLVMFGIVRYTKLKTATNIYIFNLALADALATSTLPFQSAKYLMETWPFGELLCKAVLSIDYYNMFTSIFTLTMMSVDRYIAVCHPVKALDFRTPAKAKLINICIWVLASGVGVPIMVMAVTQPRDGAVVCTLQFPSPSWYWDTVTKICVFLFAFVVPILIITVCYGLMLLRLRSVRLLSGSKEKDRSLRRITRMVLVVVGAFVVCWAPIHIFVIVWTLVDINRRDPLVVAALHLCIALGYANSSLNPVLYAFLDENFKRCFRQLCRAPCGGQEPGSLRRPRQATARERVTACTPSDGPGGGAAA

[7] = tested on: Mus musculus; test: In vivo analgesic effect of the compound (sc) assessed as antinociceptive potency by hot plate test in mice; format: functional; in short: as §1
[8] = tested on: Mus musculus; test: In vivo analgesic effect of the compound (sc) assessed as antinociceptive potency by tail flick test in mice; format: functional; in short: as §1
[9] = tested on: Mus musculus; test: In vivo analgesic effect of the compound (sc) assessed as antinociceptive potency by p-phenylquinone writhing test in mice; format: functional; in short: as §1

## COc1ccc2c3c1O[C@H]1C(=O)CC[C@@]4(O)[C@@H](C2)N(C)CC[C@]314 [OXYCODONE]
[1]
  ED50: 0.38 mg/kg
[2]
  ED50: 0.94 mg/kg
[3]
  ED50: 1.37 mg/kg

## COc1ccc2c(c1OC)[C@]13CCN(C)[C@H](C2)[C@]1(O)CCC(=O)C3
[4]
  Ki: 693 nM
[5]
  Ki: 3.88 nM
[6]
  Ki: 91.6 nM
[7]
  ED50: 0.14 mg/kg

## COc1ccc2c(c1O)[C@@]13C=C(C#N)CC[C@@]1(OC)[C@@H](C2)N(C)CC3
[4]
  Ki: 378 nM
[8]
  ED50: 0.21 mg/kg
[5]
  Ki: 5.38 nM
[9]
  ED50: 0.11 mg/kg
[6]
  Ki: 197 nM
[7]
  ED50: 0.25 mg/kg

## COc1ccc2c(c1OC)[C@@]13C=C(C#N)CC[C@@]1(O)[C@@H](C2)N(C)CC3
[4]
  Ki: 364 nM
[8]
  ED50: 0.018 mg/kg
[5]
  Ki: 2.44 nM
[9]
  ED50: 0.026 mg/kg
[6]
  Ki: 107 nM
[7]
  ED50: 0.15 mg/kg

## COc1ccc2c(c1O)[C@]13CCN(C)[C@H](C2)[C@]1(OC)CCC(=O)C3
[4]
  Ki: 592 nM
[5]
  Ki: 4.65 nM
[6]
  Ki: 180 nM
[7]
  ED50: 0.29 mg/kg

## COc1ccc2c(c1O)[C@]13CCN(C)[C@H](C2)[C@]1(O)CCC(=O)C3
[4]
  Ki: 763 nM
[5]
  Ki: 32.6 nM
[6]
  Ki: 881 nM
[7]
  ED50: 2.6 mg/kg

## COc1ccc2c(c1O)[C@@]13C=C(C#N)CC[C@@]1(O)[C@@H](C2)N(C)CC3
[4]
  Ki: 1650 nM
[8]
  ED50: 1.88 mg/kg
[9]
  ED50: 0.18 mg/kg
[6]
  Ki: 498 nM
[7]
  ED50: 0.5 mg/kg
